Reference: ChEMBL document CHEMBL1926569, “Novel (E)-1-(4-methyl-2-(alkylamino)thiazol-5-yl)-3-arylprop-2-en-1-ones as potent antimicrobial agents” (2011)
Values after ≈ are worked out from the molar mass of the structure shown.

How the values were obtained:
Candida albicans [1] = experiment: Ratio of ketoconazole to compound for Candida albicans isolated from human; assay type: functional
Candida albicans [2] = experiment: Antifungal activity against Candida albicans isolated from human after 72 hrs by serial dilution technique; assay type: functional
Method in brief: (§1)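 Modified microdilution in 96-well plates. Fungi were kept on malt agar at 4 °C. Spores were washed off in sterile 0.85% saline with 0.1% Tween 80. Compounds were dissolved at 1 mg/ml in 5% DMSO with 0.1% Tween 80 and added to malt broth with inoculum. Plates were shaken at 160 rpm for 72 h at 28 °C. Duplicate, repeated three times.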

Listeria monocytogenes [3] = experiment: Antibacterial activity against Listeria monocytogenes NCTC 7973 incubated for 24 hrs followed by serial sub-cultivation for 24 hrs by microdilution; assay type: functional; conditions: NCTC 7973, 24 h
Method in brief: (§2)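 MBC: after the 24 h LB broth microdilution (1.0 × 10⁴ CFU per well, 160 rpm), wells were serially sub-cultured into fresh broth plates and incubated a further 24 h. MBC is the lowest concentration with no visible growth, taken as 99.5% killing of the original inoculum. Duplicate, repeated three times.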

Aspergillus ochraceus [4] = experiment: Ratio of ketoconazole to compound for Aspergillus ochraceus ATCC 12066; assay type: functional
Aspergillus niger [5] = experiment: Ratio of bifonazole to compound for Aspergillus niger ATCC 6275; assay type: functional
Trichoderma viride [6] = experiment: Antifungal activity against Trichoderma viride IAM 5061 after 72 hrs by serial dilution technique; assay type: functional; conditions: IAM 5061, 72 h; method in brief: as §1
Pseudomonas aeruginosa [7] = experiment: Antibacterial activity against Pseudomonas aeruginosa ATCC 27853 after 24 hrs by microdilution method; assay type: functional; conditions: ATCC 27853, 24 h
Method in brief: (§3)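 Broth microdilution in 96-well plates. Bacterial suspensions were adjusted in sterile saline to 1.0 × 10⁵ CFU/ml, prepared daily and kept at 4 °C. Compound was added to LB broth with 1.0 × 10⁴ CFU per well and shaken at 160 rpm for 24 h at […] (so in the source). MIC is the lowest concentration with no visible growth under a binocular microscope. OD655 was also read. Duplicate, repeated three times.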

Candida albicans [8] = experiment: Antifungal activity against Candida albicans isolated from human incubated for 72 hrs followed by serial sub-cultivation for 72 hrs by serial dilution technique; assay type: functional
Method in brief: (§4)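 MFC: material from 72 h malt broth microdilution wells was serially sub-cultured into fresh broth plates and incubated a further 72 h at 28 °C. Fungicidal concentration is taken from growth after sub-culture. Duplicate, repeated three times.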

Trichoderma viride [9] = experiment: Ratio of bifonazole to compound for Trichoderma viride IAM 5061; assay type: functional
Aspergillus flavus [10] = experiment: Antifungal activity against Aspergillus flavus ATCC 9643 after 72 hrs by serial dilution technique; assay type: functional; conditions: ATCC 9643, 72 h; method in brief: as §1
Aspergillus ochraceus [11] = experiment: Antifungal activity against Aspergillus ochraceus ATCC 12066 incubated for 72 hrs followed by serial sub-cultivation for 72 hrs by serial dilution technique; assay type: functional; conditions: ATCC 12066, 72 h; method in brief: as §4
Aspergillus ochraceus [12] = experiment: Antifungal activity against Aspergillus ochraceus ATCC 12066 after 72 hrs by serial dilution technique; assay type: functional; conditions: ATCC 12066, 72 h; method in brief: as §1
Talaromyces funiculosus [13] = experiment: Antifungal activity against Penicillium funiculosum ATCC 36839 after 72 hrs by serial dilution technique; assay type: functional; conditions: ATCC 36839, 72 h; method in brief: as §1
Pseudomonas aeruginosa [14] = experiment: Ratio of ampicillin MIC to compound MIC for Pseudomonas aeruginosa ATCC 27853; assay type: functional
Micrococcus flavus [15] = experiment: Antibacterial activity against Micrococcus flavus ATCC 10240 after 24 hrs by microdilution method; assay type: functional; conditions: ATCC 10240, 24 h; method in brief: as §3
Bacillus cereus [16] = experiment: Antibacterial activity against clinical isolate of Bacillus cereus incubated for 24 hrs followed by serial sub-cultivation for 24 hrs by microdilution; assay type: functional; method in brief: as §2
Staphylococcus aureus [17] = experiment: Antibacterial activity against Staphylococcus aureus ATCC 6538 after 24 hrs by microdilution method; assay type: functional; conditions: ATCC 6538, 24 h; method in brief: as §3
Micrococcus flavus [18] = experiment: Antibacterial activity against Micrococcus flavus ATCC 10240 incubated for 24 hrs followed by serial sub-cultivation for 24 hrs by microdilution; assay type: functional; conditions: ATCC 10240, 24 h; method in brief: as §2
Aspergillus ochraceus [19] = experiment: Antifungal activity against Aspergillus ochraceus after 72 hrs by serial dilution technique
Enterococcus faecalis [20] = experiment: Antibacterial activity against Enterococcus faecalis isolated from human incubated for 24 hrs followed by serial sub-cultivation for 24 hrs by microdilution; assay type: functional; method in brief: as §2
Aspergillus flavus [21] = experiment: Antifungal activity against Aspergillus flavus ATCC 9643 incubated for 72 hrs followed by serial sub-cultivation for 72 hrs by serial dilution technique; assay type: functional; conditions: ATCC 9643, 72 h; method in brief: as §4
Staphylococcus aureus [22] = experiment: Antibacterial activity against Staphylococcus aureus ATCC 6538 incubated for 24 hrs followed by serial sub-cultivation for 24 hrs by microdilution method; assay type: functional; conditions: ATCC 6538, 24 h; method in brief: as §2
Aspergillus ochraceus [23] = experiment: Ratio of bifonazole to compound for Aspergillus ochraceus ATCC 12066; assay type: functional
Listeria monocytogenes [24] = experiment: Antibacterial activity against Listeria monocytogenes NCTC 7973 after 24 hrs by microdilution method; assay type: functional; conditions: NCTC 7973, 24 h; method in brief: as §3
Penicillium ochrochloron [25] = experiment: Antifungal activity against Penicillium ochrochloron ATCC 9112 after 72 hrs by serial dilution technique; assay type: functional; conditions: ATCC 9112, 72 h; method in brief: as §1
Pseudomonas aeruginosa [26] = experiment: Antibacterial activity against Pseudomonas aeruginosa ATCC 27853 incubated for 24 hrs followed by serial sub-cultivation for 24 hrs by microdilution; assay type: functional; conditions: ATCC 27853, 24 h; method in brief: as §2
Talaromyces funiculosus [27] = experiment: Antifungal activity against Penicillium funiculosum ATCC 36839 incubated for 72 hrs followed by serial sub-cultivation for 72 hrs by serial dilution technique; assay type: functional; conditions: ATCC 36839, 72 h; method in brief: as §4
Escherichia coli [28] = experiment: Antibacterial activity against Escherichia coli ATCC 35210 after 24 hrs by microdilution method; assay type: functional; conditions: ATCC 35210, 24 h; method in brief: as §3
Aspergillus niger [29] = experiment: Antifungal activity against Aspergillus niger ATCC 6275 after 72 hrs by serial dilution technique; assay type: functional; conditions: ATCC 6275, 72 h; method in brief: as §1
Penicillium ochrochloron [30] = experiment: Ratio of bifonazole to compound for Penicillium ochrochloron ATCC 9112; assay type: functional
Enterococcus faecalis [31] = experiment: Antibacterial activity against Enterococcus faecalis isolated from human after 24 hrs by microdilution method; assay type: functional; method in brief: as §3
Aspergillus niger [32] = experiment: Antifungal activity against Aspergillus niger ATCC 6275 incubated for 72 hrs followed by serial sub-cultivation for 72 hrs by serial dilution technique; assay type: functional; conditions: ATCC 6275, 72 h; method in brief: as §4
Bacillus cereus [33] = experiment: Antibacterial activity against clinical isolate of Bacillus cereus after 24 hrs by microdilution method; assay type: functional; method in brief: as §3
Aspergillus fumigatus [34] = experiment: Ratio of ketoconazole to compound for Aspergillus fumigatus isolated from human; assay type: functional
Penicillium ochrochloron [35] = experiment: Antifungal activity against Penicillium ochrochloron ATCC 9112 incubated for 72 hrs followed by serial sub-cultivation for 72 hrs by serial dilution technique; assay type: functional; conditions: ATCC 9112, 72 h; method in brief: as §4
Aspergillus fumigatus [36] = experiment: Antifungal activity against Aspergillus fumigatus isolated from human incubated for 72 hrs followed by serial sub-cultivation for 72 hrs by serial dilution technique; assay type: functional; method in brief: as §4
Salmonella typhimurium [37] = experiment: Antibacterial activity against Salmonella Typhimurium ATCC 13311 after 24 hrs by microdilution method; assay type: functional, Salmonella enterica subsp. enterica serovar Typhimurium; conditions: Salmonella enterica, ATCC 13311, 24 h; method in brief: as §3
Penicillium ochrochloron [38] = experiment: Ratio of ketoconazole to compound for Penicillium ochrochloron ATCC 9112; assay type: functional
Escherichia coli [39] = experiment: Antibacterial activity against Escherichia coli ATCC 35210 incubated for 24 hrs followed by serial sub-cultivation for 24 hrs by microdilution; assay type: functional; conditions: ATCC 35210, 24 h; method in brief: as §2
Candida albicans [40] = experiment: Ratio of bifonazole to compound for Candida albicans isolated from human; assay type: functional
Salmonella typhimurium [41] = experiment: Antibacterial activity against Salmonella Typhimurium ATCC 13311 incubated for 24 hrs followed by serial sub-cultivation for 24 hrs by microdilution; assay type: functional, Salmonella enterica subsp. enterica serovar Typhimurium; conditions: Salmonella enterica, ATCC 13311, 24 h; method in brief: as §2
Talaromyces funiculosus [42] = experiment: Ratio of bifonazole to compound for Penicillium funiculosum ATCC 36839; assay type: functional
Trichoderma viride [43] = experiment: Antifungal activity against Trichoderma viride IAM 5061 incubated for 72 hrs followed by serial sub-cultivation for 72 hrs by serial dilution technique; assay type: functional; conditions: IAM 5061, 72 h; method in brief: as §4

Compound: CCNc1nc(C)c(C(=O)/C=C/c2ccc(Cl)cc2)s1
- Ratio (Candida albicans [1]): 10
- MIC (Candida albicans [2]): 32.7 µM (≈ 10 µg/mL)
- MBC (Listeria monocytogenes [3]): 98 µM (≈ 30.1 µg/mL)
- Ratio (Aspergillus ochraceus [4]): 10
- Ratio (Aspergillus niger [5]): 10
- MIC (Trichoderma viride [6]): 32.7 µM (≈ 10 µg/mL)
- MIC (Pseudomonas aeruginosa [7]): 65.3 µM (≈ 20 µg/mL)
- MFC (Candida albicans [8]): 65.3 µM (≈ 20 µg/mL)
- Ratio (Trichoderma viride [9]): 10
- MIC (Aspergillus flavus [10]): 65.3 µM (≈ 20 µg/mL)
- MFC (Aspergillus ochraceus [11]): 81.7 µM (≈ 25.1 µg/mL)
- MIC (Aspergillus ochraceus [12]): 65.3 µM (≈ 20 µg/mL)
- MIC (Talaromyces funiculosus [13]): 32.7 µM (≈ 10 µg/mL)
- Ratio (Pseudomonas aeruginosa [14]): 10
- MIC (Micrococcus flavus [15]): 65.3 µM (≈ 20 µg/mL)
- MBC (Bacillus cereus [16]): 81.7 µM (≈ 25.1 µg/mL)
- MIC (Staphylococcus aureus [17]): 98 µM (≈ 30.1 µg/mL)
- MBC (Micrococcus flavus [18]): 81.7 µM (≈ 25.1 µg/mL)
- MIC (Aspergillus ochraceus [19]): 49 µM (≈ 15 µg/mL)
- MBC (Enterococcus faecalis [20]): 81.7 µM (≈ 25.1 µg/mL)
- MFC (Aspergillus flavus [21]): 81.7 µM (≈ 25.1 µg/mL)
- MBC (Staphylococcus aureus [22]): 98 µM (≈ 30.1 µg/mL)
- Ratio (Aspergillus ochraceus [23]): 10
- MIC (Listeria monocytogenes [24]): 98 µM (≈ 30.1 µg/mL)
- MIC (Penicillium ochrochloron [25]): 65.3 µM (≈ 20 µg/mL)
- MBC (Pseudomonas aeruginosa [26]): 98 µM (≈ 30.1 µg/mL)
- MFC (Talaromyces funiculosus [27]): 65.3 µM (≈ 20 µg/mL)
- MIC (Escherichia coli [28]): 65.3 µM (≈ 20 µg/mL)
- MIC (Aspergillus niger [29]): 65.3 µM (≈ 20 µg/mL)
- Ratio (Penicillium ochrochloron [30]): 10
- MIC (Enterococcus faecalis [31]): 81.7 µM (≈ 25.1 µg/mL)
- MFC (Aspergillus niger [32]): 81.7 µM (≈ 25.1 µg/mL)
- MIC (Bacillus cereus [33]): 81.7 µM (≈ 25.1 µg/mL)
- Ratio (Aspergillus fumigatus [34]): 10
- MFC (Penicillium ochrochloron [35]): 81.7 µM (≈ 25.1 µg/mL)
- MFC (Aspergillus fumigatus [36]): 65.3 µM (≈ 20 µg/mL)
- MIC (Salmonella typhimurium [37]): 49 µM (≈ 15 µg/mL)
- Ratio (Penicillium ochrochloron [38]): 10
- MBC (Escherichia coli [39]): 98 µM (≈ 30.1 µg/mL)
- Ratio (Candida albicans [40]): 10
- MBC (Salmonella typhimurium [41]): 49 µM (≈ 15 µg/mL)
- Ratio (Talaromyces funiculosus [42]): 10
- MFC (Trichoderma viride [43]): 65.3 µM (≈ 20 µg/mL)
